Measured values as given in ChEMBL document CHEMBL4266000, “Discovery of Novel 4-Arylisochromenes as Anticancer Agents Inhibiting Tubulin Polymerization” (ACS Med Chem Lett, 2018).
Calls of active or inactive are those of the source. The calls are words filed in the database; no cut-off is given here.

Columns and labels:
[1] = system: HepG2; assay: Antiproliferative activity against human HepG2 cells after 72 hrs by MTT assay; assay type: functional, cell-based; settings: HepG2, 72 h
How it was run: (§1)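 MTT viability read-out after 72 h continuous exposure to test compounds. Performed in triplicate and reported as IC50, means ± SD, n = 3.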

[2] = system: L02; assay: Cytotoxicity against human LO2 cells after 72 hrs by MTT assay; assay type: cell-based; settings: L02, 72 h; how it was run: as §1
[3] = Inhibition of porcine brain tubulin polymerization after 30 mins by spectrophotometric method; parameters: species or system Sus scrofa
[4] = system: MDA-MB-231; assay: Antiproliferative activity against human MDA-MB-231 cells after 72 hrs by MTT assay; assay type: functional, cell-based; settings: MDA-MB-231, 72 h; how it was run: as §1
[5] = system: H22; assay: Antiproliferative activity against […] cells after 72 hrs by MTT assay; assay type: functional, cell-based; settings: Mus musculus, H22, 72 h; how it was run: as §1
[6] = system: K562; assay: Antiproliferative activity against human K562 cells after 72 hrs by MTT assay; assay type: functional, cell-based; settings: K562, 72 h; how it was run: as §1
[7] = system: HCT-8; assay: Antiproliferative activity against human HCT8 cells after 72 hrs by MTT assay; assay type: functional, cell-based; settings: HCT-8, 72 h; how it was run: as §1
[8] = system: KB; assay: Antiproliferative activity against human KB cells after 72 hrs by MTT assay; assay type: functional, cell-based; how it was run: as §1
[9] = species: Sus scrofa; assay: Inhibition of [3H]colchicine binding to biotinylated porcine tubulin at 1 uM after 2 hrs by scintillation proximity assay
[10] = species: Sus scrofa; assay: Inhibition of [3H]colchicine binding to biotinylated porcine tubulin at 5 uM after 2 hrs by scintillation proximity assay
[11] = system: K562; assay: Cell cycle arrest in human K562 cells assessed as accumulation at G2/M phase at 20 nM after 48 hrs by propidium iodide staining based flow cytometry; assay type: functional
How it was run: (§2)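 K562 cells treated at 5, 10 or 20 nM for 48 h. Stained with propidium iodide and DNA content analysed for the fraction in G2/M.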

[12] = system: K562; assay: Cell cycle arrest in human K562 cells assessed as accumulation at G2/M phase at 10 nM after 48 hrs by propidium iodide staining based flow cytometry; assay type: functional; how it was run: as §2
[13] = system: K562; assay: Induction of apoptosis in human K562 cells assessed as late apoptotic cells at 20 nM after 48 hrs by Annexin V-APC/7-AAD staining based flow cytometry (reference value: 5.7%); assay type: functional
[14] = system: H22; assay: Antitumor activity against […] cells xenografted in ICR mouse assessed as reduction in tumor weight at 15 mg/kg, iv qd for 21 consecutive days; assay type: functional; parameters: scale not given: the % may be the effect or the level left
How it was run: (§3)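 H22 cells inoculated subcutaneously into the right flank of mice. Dosing i.v. at 15 or 30 mg/kg per day, or paclitaxel 8 mg/kg every 2 days, for 21 days. Tumor size and body weight recorded every 2 days. Tumor weight compared with vehicle at day 21.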

[15] = system: HUVEC; assay: Antivascular activity against HUVEC assessed as reduction in capillary like tube formation up to 20 nM after 6 hrs by inverted microscopic based matrigel method; assay type: functional, cell-based; settings: Homo sapiens
How it was run: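 HUVECs seeded on matrigel to form capillary-like tubules, then exposed to 0, 5, 10 or 20 nM for 6 h. Disruption of tube networks scored.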

[16] = system: K562; assay: Induction of apoptosis in human K562 cells assessed as late apoptotic cells at 5 nM after 48 hrs by Annexin V-APC/7-AAD staining based flow cytometry (reference value: 5.7%); assay type: functional
[17] = system: K562; assay: Induction of microtubule network disruption in human K562 cells after 24 hrs by DAPI staining based immunofluorescence assay; assay type: functional, cell-based
How it was run: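 K562 cells exposed at 5, 10 or 20 nM for 24 h. Microtubule network visualized by immunofluorescence against untreated cells.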

[18] = system: K562; assay: Induction of apoptosis in human K562 cells assessed as early apoptotic cells at 5 nM after 48 hrs by Annexin V-APC/7-AAD staining based flow cytometry (reference value: 5.7%); assay type: functional
[19] = system: K562; assay: Induction of apoptosis in human K562 cells after 48 hrs by Annexin V-APC/7-AAD staining based flow cytometry; assay type: functional, cell-based
[20] = system: K562; assay: Induction of apoptosis in human K562 cells assessed as early apoptotic cells at 10 nM after 48 hrs by Annexin V-APC/7-AAD staining based flow cytometry (reference value: 5.7%); assay type: functional
[21] = system: K562; assay: Induction of apoptosis in human K562 cells assessed as early apoptotic cells at 20 nM after 48 hrs by Annexin V-APC/7-AAD staining based flow cytometry (reference value: 5.7%); assay type: functional
[22] = system: K562; assay: Cell cycle arrest in human K562 cells assessed as accumulation at G2/M phase at 5 nM after 48 hrs by propidium iodide staining based flow cytometry; assay type: functional; how it was run: as §2
[23] = system: K562; assay: Induction of mitochondrial membrane depolarization in human K562 cells at 10 nM after 48 hrs by JC-1 probe based flow cytometry (reference value: 0.6%); assay type: functional
How it was run: (§4)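 K562 cells treated at 0, 5, 10 or 20 nM for 48 h. Mitochondrial membrane potential measured with JC-1 probe and the percentage of cells with collapsed potential recorded.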

[24] = system: K562; assay: Induction of apoptosis in human K562 cells assessed as late apoptotic cells at 10 nM after 48 hrs by Annexin V-APC/7-AAD staining based flow cytometry (reference value: 5.7%); assay type: functional
[25] = system: K562; assay: Induction of mitochondrial membrane depolarization in human K562 cells at 20 nM after 48 hrs by JC-1 probe based flow cytometry (reference value: 0.6%); assay type: functional; how it was run: as §4
[26] = system: HUVEC; assay: Antimigratory activity in HUVEC after 24 hrs by wound healing based phase contrast microscopy; assay type: functional, cell-based; settings: Homo sapiens
How it was run: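 Confluent HUVEC monolayer scraped to make a wound. Cells exposed to test agent and migration into the scraped area followed over 24 h.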

[27] = system: K562; assay: Induction of mitochondrial membrane depolarization in human K562 cells at 5 nM after 48 hrs by JC-1 probe based flow cytometry (reference value: 0.6%); assay type: functional; how it was run: as §4
[28] = system: H22; assay: Antitumor activity against […] cells xenografted in ICR mouse assessed as reduction in tumor weight at 30 mg/kg, iv qd for 21 consecutive days; assay type: functional; parameters: scale not given: the % may be the effect or the level left; how it was run: as §3
[29] = system: Mus musculus; assay: Toxicity in ICR mouse xenografted with […] cells assessed as decrease in body weight up to 30 mg/kg, iv qd for 21 consecutive days measured every 2 days; assay type: organism-based; settings: in vivo, 48 h; how it was run: as §3
[30] = system: H22; assay: Antitumor activity against […] cells xenografted in ICR mouse assessed as reduction in tumor weight at 8 mg/kg, iv per 2 days for 21 consecutive days; assay type: functional; parameters: scale not given: the % may be the effect or the level left; how it was run: as §3
[31] = system: Mus musculus; assay: Toxicity in ICR mouse xenografted with […] cells assessed as decrease in body weight at 8 mg/kg, iv per 2 days for 21 consecutive days measured every 2 days; assay type: organism-based; settings: in vivo, 48 h; how it was run: as §3

`COc1ccc2c(c1O)COC(C)C2=O` (centres undefined) gave an IC50 [1] of 23700 nM, an IC50 [2] of 22200 nM and an IC50 [3] of 10600 nM. The IC50 [4] was 30200 nM, the IC50 [5] was 18200 nM and the IC50 [6] was 20500 nM. The IC50 [7] was 35200 nM and the IC50 [8] was 25100 nM.

Compound `COc1ccc2c(c1O)COC=C2c1cc(OC)c(OC)c(OC)c1` has an IC50 [1] of 26 nM, an IC50 [2] of 138 nM and an IC50 [3] of 4200 nM. For the same compound, the IC50 [4] was 28 nM, the IC50 [5] was 10 nM and the IC50 [6] was 19 nM. For the same compound, the IC50 [7] was 25 nM and the IC50 [8] was 16 nM.

Compound `COc1ccc2c(c1O)COC[C@@H]2c1cc(OC)c(OC)c(OC)c1` has an IC50 [2] of 58 nM, an inhibition [9] of 79.4% and an IC50 [3] of 2500 nM. For the same compound, the IC50 [4] was 11 nM, the IC50 [5] was 8 nM and the inhibition [10] was 92.6%. The IC50 [6] was 8 nM, the IC50 [7] was 12 nM and the IC50 [8] was 12 nM.

Work on `COc1cc2c(cc1O)C(c1cc(OC)c(OC)c(OC)c1)=COC2` yielded an IC50 [1] greater than 10000 nM.

For `COc1cc2c(cc1O)C(c1cc(OC)c(OC)c(OC)c1)COC2` (centres undefined), the IC50 [1] was greater than 10000 nM.

For `COc1ccc2c(c1O)COC[C@H]2c1cc(OC)c(OC)c(OC)c1`, the IC50 [2] was 900 nM, the IC50 [3] was 4300 nM and the IC50 [4] was 900 nM. The IC50 [5] was 800 nM, the IC50 [6] was 460 nM and the IC50 [7] was 940 nM. The IC50 [8] was 870 nM.

Compound `COc1ccc2c(c1O)COCC2c1cc(OC)c(OC)c(OC)c1` (racemic) has an Activity [11] of 22.4%, an Activity [12] of 19.5% and an IC50 [1] of 15 nM. The Activity [13] was 54.1%, the Activity [14] was 46.5% and the Activity [15] was “Active”. For the same compound, the IC50 [2] was 95 nM, the Activity [16] was 13.7% and the inhibition [9] was 76.4%. The IC50 [3] was 3100 nM, the Activity [17] was “Dose-dependent effect” and the Activity [18] was 13.7%. The Activity [19] was “Dose-dependent effect”, the Activity [20] was 29% and the IC50 [4] was 22 nM. For the same compound, the Activity [21] was 54.1%, the Activity [22] was 17.5% and the IC50 [5] was 11 nM. It also gave an inhibition [10] of 89.6%, an Activity [23] of 26.7% and an IC50 [6] of 10 nM. The Activity [24] was 29%, the Activity [25] was 55.1% and the Activity [26] was “Dose-dependent effect”. It also gave an Activity [27] of 12.7%, an Activity [28] of 62.3% and an IC50 [7] of 30 nM. The IC50 [8] was 25 nM and the Activity [29] was “Non-Toxic”.

Compound `COc1ccc(/C=C\c2cc(OC)c(OC)c(OC)c2)cc1O` [COMBRETASTATIN A4] has an Activity [14] of 44.8%, an IC50 [2] of 95 nM and an IC50 [3] of 2500 nM. For the same compound, the IC50 [4] was 15 nM, the IC50 [5] was 8 nM and the IC50 [6] was 15 nM. It also gave an Activity [28] of 55.3%, an IC50 [7] of 15 nM and an IC50 [8] of 12 nM.

In the case of `CC(=O)O[C@H]1C(=O)[C@@]2(C)[C@H]([C@H](OC(=O)c3ccccc3)[C@]3(O)C[C@H](OC(=O)[C@H](O)[C@@H](NC(=O)c4ccccc4)c4ccccc4)C(C)=C1C3(C)C)[C@]1(OC(C)=O)CO[C@@H]1C[C@@H]2O` [PACLITAXEL], the Activity [30] is reported as 72.1% and the Activity [31] is reported as “Toxic”.
